According to ChEMBL document CHEMBL2412956, “Synthesis and biological activity evaluation of 5-pyrazoline substituted 4-thiazolidinones” (Eur J Med Chem, 2013):

How the values were obtained:
Type in all cases: functional
PC-3 [1] = experiment: Cytotoxicity against human PC3 cells after 48 hrs by SRB assay; settings: PC-3, 48 h
Method in brief: (§1)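 This was the NCI 60-cell-line five-dose screen, using 10-fold dilutions from 100 to 0.01 μM and continuous 48-h exposure. Growth was read by sulforhodamine B protein staining relative to time-zero and untreated controls. […] Where an endpoint was not reached, the value was given as beyond the range tested.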

KM12 [2] = experiment: Cytotoxicity against human KM12 cells after 48 hrs by SRB assay; settings: KM12, 48 h; method in brief: as §1
CCRF-CEM [3] = experiment: Cytotoxicity against human CCRF-CEM cells assessed as cell growth at 10 uM after 48 hrs by SRB assay relative to control; settings: read-out: Activity
Method in brief: (§2)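 This was the NCI primary screen, with compound added once at 10⁻⁵ M and cultures incubated for 48 h. The endpoint was sulforhodamine B protein staining. Results are expressed as percent growth of treated cells relative to untreated control cells.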

K562 [4] = experiment: Cytotoxicity against human K562 cells after 48 hrs by SRB assay; settings: K562, 48 h; method in brief: as §1
PC-3 [5] = experiment: Cytotoxicity against human PC3 cells assessed as cell growth at 10 uM after 48 hrs by SRB assay relative to control; settings: PC-3, 48 h, read-out: Activity; method in brief: as §2
MDA-MB-435 = experiment: Cytotoxicity against human MDA-MB-435 cells after 48 hrs by SRB assay; settings: MDA-MB-435, 48 h; method in brief: as §1
LOX IMVI = experiment: Cytotoxicity against human LOXIMVI cells after 48 hrs by SRB assay; method in brief: as §1
SF-295 [6] = experiment: Cytotoxicity against human SF295 cells after 48 hrs by SRB assay; settings: SF-295, 48 h; method in brief: as §1
HCT-15 = experiment: Cytotoxicity against human HCT15 cells after 48 hrs by SRB assay; settings: HCT-15, 48 h; method in brief: as §1
K562 [7] = experiment: Cytotoxicity against human K562 cells assessed as cell growth at 10 uM after 48 hrs by SRB assay relative to control; settings: K562, 48 h, read-out: Activity; method in brief: as §2
MOLT-4 = experiment: Cytotoxicity against human MOLT4 cells assessed as cell growth at 10 uM after 48 hrs by SRB assay relative to control; settings: MOLT-4, 48 h, read-out: Activity; method in brief: as §2
DU-145 = experiment: Cytotoxicity against human DU145 cells after 48 hrs by SRB assay; settings: DU-145, 48 h; method in brief: as §1
RXF 393 = experiment: Cytotoxicity against human RXF393 cells assessed as cell growth at 10 uM after 48 hrs by SRB assay relative to control; settings: RXF 393, 48 h, read-out: Activity; method in brief: as §2
SR = experiment: Cytotoxicity against human SR cells after 48 hrs by SRB assay
Method in brief: (§3)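 NCI 60-cell-line panel, five 10-fold concentrations from 100 μM to 0.01 μM (10⁻⁴ to 10⁻⁸ M) with 48-h continuous exposure. Growth was read by SRB protein staining against time-zero and untreated controls. […] Values beyond the tested range are expressed as greater or less than the limit.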

HCT-116 = experiment: Cytotoxicity against human HCT116 cells after 48 hrs by SRB assay; settings: HCT-116, 48 h; method in brief: as §1
HL-60(TB) [8] = experiment: Cytotoxicity against human HL-60(TB) cells after 48 hrs by SRB assay; settings: HL-60, 48 h; method in brief: as §1
CCRF-CEM [9] = experiment: Cytotoxicity against human CCRF-CEM cells after 48 hrs by SRB assay; method in brief: as §1
HL-60(TB) [10] = experiment: Cytotoxicity against human HL-60(TB) cells assessed as cell growth at 10 uM after 48 hrs by SRB assay relative to control; settings: HL-60, 48 h, read-out: Activity; method in brief: as §2
786-0 = experiment: Cytotoxicity against human 786-0 cells after 48 hrs by SRB assay; settings: 786-0, 48 h; method in brief: as §1
MCF7 = experiment: Cytotoxicity against human MCF7 cells assessed as cell growth at 10 uM after 48 hrs by SRB assay relative to control; settings: MCF7, 48 h, read-out: Activity; method in brief: as §2
NCI-H460 = experiment: Cytotoxicity against human NCI-H460 cells after 48 hrs by SRB assay; settings: NCI-H460, 48 h; method in brief: as §1
OVCAR-3 [11] = experiment: Cytotoxicity against human OVCAR3 cells assessed as cell growth at 10 uM after 48 hrs by SRB assay relative to control; settings: OVCAR-3, 48 h, read-out: Activity; method in brief: as §2
HOP-92 = experiment: Cytotoxicity against human HOP92 cells assessed as cell growth at 10 uM after 48 hrs by SRB assay relative to control; settings: HOP-92, 48 h, read-out: Activity; method in brief: as §2
KM12 [12] = experiment: Cytotoxicity against human KM12 cells assessed as cell growth at 10 uM after 48 hrs by SRB assay relative to control; settings: KM12, 48 h, read-out: Activity; method in brief: as §2
U-251 = experiment: Cytotoxicity against human U251 cells after 48 hrs by SRB assay; settings: U-251, 48 h; method in brief: as §3
OVCAR-3 [13] = experiment: Cytotoxicity against human OVCAR3 cells after 48 hrs by SRB assay; settings: OVCAR-3, 48 h; method in brief: as §1
SF-295 [14] = experiment: Cytotoxicity against human SF295 cells assessed as cell growth at 10 uM after 48 hrs by SRB assay relative to control; settings: SF-295, 48 h, read-out: Activity; method in brief: as §2
RPMI-8226 = experiment: Cytotoxicity against human RPMI8226 cells after 48 hrs by SRB assay; settings: RPMI-8226, 48 h; method in brief: as §1
UACC-62 = experiment: Cytotoxicity against human UACC62 cells after 48 hrs by SRB assay; settings: UACC-62, 48 h; method in brief: as §3
HOP-62 = experiment: Cytotoxicity against human HOP62 cells after 48 hrs by SRB assay; settings: HOP-62, 48 h; method in brief: as §1
T47D = experiment: Cytotoxicity against human T47D cells assessed as cell growth at 10 uM after 48 hrs by SRB assay relative to control; settings: read-out: Activity
Method in brief: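 Single-dose NCI screen: compound at 10⁻⁵ M added to tumor cell cultures and incubated for 48 h. The SRB protein-binding dye end point was read spectrophotometrically. Results are percent growth of treated cells relative to untreated controls.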

SMILES: COc1ccc(C2=NN(C(=O)/C=C3\SC(=O)NC3=O)C(c3ccccc3O)C2)cc1 (stereo not given)
- GI50 (PC-3 [1]): 4.63 µM
- TGI (PC-3 [1]): 44.4 µM
- GI50 (KM12 [2]): 4.76 µM
- TGI (KM12 [2]): 15.3 µM
- growth at 10 µM (CCRF-CEM [3]): 19.5%
- GI50 (K562 [4]): 4.58 µM
- TGI (K562 [4]): 100 µM
- growth at 10 µM (PC-3 [5]): 33.6%
- GI50 (MDA-MB-435): 3.91 µM
- TGI (MDA-MB-435): 31.7 µM
- GI50 (LOX IMVI): 3.21 µM
- TGI (LOX IMVI): 17.9 µM
- GI50 (SF-295 [6]): 2.99 µM
- TGI (SF-295 [6]): 10 µM
- GI50 (HCT-15): 4.85 µM
- TGI (HCT-15): 24.6 µM
- growth at 10 µM (K562 [7]): 33.2%
- growth at 10 µM (MOLT-4): 16.5%
- GI50 (DU-145): 4.64 µM
- TGI (DU-145): 18.4 µM
- growth at 10 µM (RXF 393): 31.4%
- GI50 (SR): 2.85 µM
- TGI (SR): 9.02 µM
- GI50 (HCT-116): 4.56 µM
- TGI (HCT-116): 16.4 µM
- GI50 (HL-60(TB) [8]): 3.35 µM
- TGI (HL-60(TB) [8]): 9.14 µM
- GI50 (CCRF-CEM [9]): 2.85 µM
- TGI (CCRF-CEM [9]): 11.3 µM
- growth at 10 µM (HL-60(TB) [10]): -27.3%
- GI50 (786-0): 2.96 µM
- TGI (786-0): 13.5 µM
- growth at 10 µM (MCF7): 30.3%
- GI50 (NCI-H460): 4.18 µM
- TGI (NCI-H460): 18.7 µM
- growth at 10 µM (OVCAR-3 [11]): 36.4%
- growth at 10 µM (HOP-92): 37.8%
- growth at 10 µM (KM12 [12]): 29.9%
- GI50 (U-251): 4.29 µM
- TGI (U-251): 16.6 µM
- GI50 (OVCAR-3 [13]): 3.17 µM
- TGI (OVCAR-3 [13]): 11 µM
- growth at 10 µM (SF-295 [14]): -13.4%
- GI50 (RPMI-8226): 2.12 µM
- TGI (RPMI-8226): 6.91 µM
- GI50 (UACC-62): 2.83 µM
- TGI (UACC-62): 9.28 µM
- GI50 (HOP-62): 4.85 µM
- TGI (HOP-62): 19.8 µM
- growth at 10 µM (T47D): 38%
